17 molecules from ChEMBL document CHEMBL1136765, “1,3-dioxolane-based ligands as a novel class of alpha1-adrenoceptor antagonists” (J Med Chem, 2003) can be followed below.

Each structure is given as a SMILES string.

In assay [1] the target is Alpha adrenergic receptor 1A and 1B (Rattus norvegicus) (UniProt P15823+P43140). Description: Selectivity given as ratio of pKb value against alpha1A receptor to pKb value against alpha-1B receptor in rat. Type of assay: functional.
Assay [2] deals with Alpha adrenergic receptor 1A and 1D (Rattus norvegicus) (UniProt P23944+P43140). The assay can be described thus: Selectivity given as ratio of pKb value against Alpha-1D receptor to pKb value against alpha1A receptor in rat. Type of assay: functional.
A short description of assay [3]: Selectivity given as ratio of pKb value against Alpha-1D receptor to pKb value against Alpha-1B receptor in rat. It is filed as functional.
Assay [4] deals with T1, Alpha-1B adrenergic receptor (Rattus norvegicus) (UniProt P15823).
T1 sequence (whole entry): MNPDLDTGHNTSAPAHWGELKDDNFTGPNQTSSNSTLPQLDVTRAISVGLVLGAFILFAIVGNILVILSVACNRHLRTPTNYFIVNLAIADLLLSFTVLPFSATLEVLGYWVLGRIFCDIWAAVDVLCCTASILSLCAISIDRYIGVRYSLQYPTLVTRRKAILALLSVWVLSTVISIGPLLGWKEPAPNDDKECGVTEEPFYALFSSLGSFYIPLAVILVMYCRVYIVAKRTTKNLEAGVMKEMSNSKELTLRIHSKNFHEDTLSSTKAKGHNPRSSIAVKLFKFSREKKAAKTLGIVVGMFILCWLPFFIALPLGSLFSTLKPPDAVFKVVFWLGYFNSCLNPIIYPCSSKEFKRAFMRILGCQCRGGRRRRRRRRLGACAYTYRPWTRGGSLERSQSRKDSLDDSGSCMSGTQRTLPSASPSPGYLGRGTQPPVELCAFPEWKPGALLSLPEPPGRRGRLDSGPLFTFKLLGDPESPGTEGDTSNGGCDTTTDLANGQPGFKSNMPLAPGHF
Description: Inhibition of (-)-phenylephrine-induced contraction of rat spleen (Alpha-1B adrenergic receptor ). It is filed as functional, tissue-based. The method in brief:
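Rat spleen strips in buffer containing 4 µM propranolol to block β-adrenoceptors, 1 g resting tension, 2 h equilibration. Isometric cumulative phenylephrine curves at 30 min intervals; first discarded, second control.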

In assay [5] the target is T2, Alpha-1D adrenergic receptor (Rattus norvegicus, UniProt P23944).
T2 sequence (P23944 whole entry): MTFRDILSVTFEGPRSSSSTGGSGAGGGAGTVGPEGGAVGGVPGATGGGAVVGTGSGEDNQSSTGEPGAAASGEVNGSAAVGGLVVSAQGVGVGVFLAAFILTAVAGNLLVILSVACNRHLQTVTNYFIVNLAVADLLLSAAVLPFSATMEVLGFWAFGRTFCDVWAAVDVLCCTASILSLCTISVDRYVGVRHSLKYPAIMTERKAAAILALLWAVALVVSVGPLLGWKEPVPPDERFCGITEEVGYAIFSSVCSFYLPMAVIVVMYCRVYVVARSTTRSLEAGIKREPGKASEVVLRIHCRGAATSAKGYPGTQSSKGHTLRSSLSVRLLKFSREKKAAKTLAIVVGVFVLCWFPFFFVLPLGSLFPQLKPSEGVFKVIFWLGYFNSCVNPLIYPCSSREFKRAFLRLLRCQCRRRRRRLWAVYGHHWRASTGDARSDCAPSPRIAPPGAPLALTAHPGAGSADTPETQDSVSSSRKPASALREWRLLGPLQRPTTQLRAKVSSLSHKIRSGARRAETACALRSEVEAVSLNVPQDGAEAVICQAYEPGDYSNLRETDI
Description: Antagonistic activity against (-)-noradrenaline-induced contraction of rat thoracic aorta (Alpha-1D adrenergic receptor). Type of assay: functional, tissue-based. Particulars: read-out: pA2 (converted). Put shortly:
(§1)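 Endothelium-denuded rat thoracic aorta strips (denudation confirmed by no 100 µM acetylcholine relaxation after 1 µM noradrenaline) in Tyrode, 1 g tension, ≥2 h equilibration. Cumulative (-)-noradrenaline curves at 1 h intervals; third as control, antagonist 30 min before fourth.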

Assay [6] has as its target T3, Alpha-1A adrenergic receptor (Rattus norvegicus) (UniProt P43140).
T3 sequence (whole entry): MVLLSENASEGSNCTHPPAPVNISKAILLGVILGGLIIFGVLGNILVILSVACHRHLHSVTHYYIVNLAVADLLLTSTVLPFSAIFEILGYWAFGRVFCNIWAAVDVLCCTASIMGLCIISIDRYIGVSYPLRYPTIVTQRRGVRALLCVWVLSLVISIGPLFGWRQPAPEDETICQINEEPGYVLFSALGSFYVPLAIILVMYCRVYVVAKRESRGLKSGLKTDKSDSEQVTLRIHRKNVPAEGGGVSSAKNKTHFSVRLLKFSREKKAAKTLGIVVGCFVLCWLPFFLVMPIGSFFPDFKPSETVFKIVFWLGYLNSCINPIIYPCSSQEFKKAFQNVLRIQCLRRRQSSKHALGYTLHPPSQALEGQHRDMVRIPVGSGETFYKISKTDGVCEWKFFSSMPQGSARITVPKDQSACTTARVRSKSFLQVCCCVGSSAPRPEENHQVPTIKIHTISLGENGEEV
The assay can be described thus: Inhibition of (-)-noradrenaline-induced contraction of rat prostatic vas deferens (alpha1A receptor). Type of assay: functional. The method in brief:
(§2)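 Rat prostatic vas deferens portion equilibrated 60 min, washed every 15 min, primed twice with 10 µM noradrenaline, re-equilibrated 60 min; control noradrenaline concentration-response curve, then antagonist 30 min before repeat curve.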

In assay [7] the target is T4, Alpha-1D adrenergic receptor (Rattus norvegicus) (UniProt P23944).
T4 sequence (whole entry): T2 sequence (P23944 whole entry)
The assay can be described thus: Inhibition of (-)-noradrenaline-induced contraction of rat thoracic aorta (Alpha-1D adrenergic receptor). Type of assay: functional, tissue-based. The method in brief:
as §1

Assay [8] concerns the target T3, Alpha-1A adrenergic receptor (Rattus norvegicus). The assay can be described thus: Antagonistic activity against (-)-noradrenaline-induced contraction of rat prostatic vas deferens (Alpha-1A adrenergic receptor). Type of assay: functional, tissue-based. The method in brief: as §2
The target of assay [9] is T5, Alpha-1A adrenergic receptor (Rattus norvegicus, UniProt P43140).
T5 sequence (P43140 whole entry): T3 sequence (whole entry)
The assay can be described thus: Antagonistic activity against (-)-noradrenaline-induced contraction of rat prostatic vas deferens (Alpha-1A adrenergic receptor ). It is filed as functional, tissue-based. The following applies: read-out: pA2 (converted). Put shortly:
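Rat prostatic vas deferens segments equilibrated 60 min, washed every 15 min, primed twice with 10 µM noradrenaline, then re-equilibrated 60 min. Basal noradrenaline concentration-response curve, then repeat after 30 min antagonist equilibration.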

The term pKb denotes the Kb on a negative log10 scale, so that one unit is a factor of ten. For `COc1cccc(OC)c1OCCNCC1COC(c2ccccc2)(c2ccccc2)O1.O=C(O)C(=O)O` (centres undefined), the figures for the Selectivity in [1], in [2] and in assay [3] were 0.7, 16 and 11, respectively. Also, the pKb came out at 5.89 in assay [4] and 5.73 in assay [6]. Also, the Kb in [5] is 117 nM.
`COc1ccccc1N1CCN(CCN2C(=O)CC3(CCCC3)CC2=O)CC1`: the pKb in assay [4] stood at 7.48; in [7] it was 8.4.
With `COc1cccc(OC)c1OCCNCC1COC(c2ccc3ccccc3c2)O1.O=C(O)C(=O)O` (centres undefined), the Selectivity in assay [1] was 5; in assay [2], 7; in assay [3], 33. Moreover, the figures for the pKb in [4], in [7] and in assay [6] were 5.12, 6.65 and 5.79, respectively.
In the case of `COc1cccc(OC)c1OCCNCC1CO[C@H](C(c2ccccc2)c2ccccc2)O1.O=C(O)C(=O)O` (some centres undefined), the Selectivity in assay [1] was 12; in [2], 36; in [3] it was 44. The figures for the pKb in [4], in assay [7] and in [6] were 5.51, 7.15 and 5.6, respectively.
For `COc1cccc(OC)c1OCCNCC1CO[C@H](c2cccc3ccccc23)O1.O=C(O)C(=O)O` (some centres undefined), the figures for the Selectivity in assay [1], in [2] and in [3] were less than 0.04, greater than 209 and 9, respectively. Moreover, the pKb in assay [4] was 6.38; in assay [7] it was 7.32; in [6], less than 5.
In the case of `COc1cccc(OC)c1OCCNCC1CO[C@H](c2ccccc2)O1.O=C(O)C(=O)O` (some centres undefined), the values for the negative-log Kb (pKb) in assay [8], in assay [4] and in assay [7] were 6.61, 5.7 and 6.44, respectively. In addition, the Selectivity in assay [1] is 8; in [2], 0.7; in [3], 6.
On to `COc1cccc(OC)c1OCCNCC1CO[C@@](C)(c2ccccc2)O1.O=C(O)C(=O)O` (some centres undefined), for which the Selectivity turned out to be 0.6 in [1], 11 in [2] and 7 in assay [3]. The pKb in assay [4] came out at 5.93; in [7], 6.69; in [6] it was 5.74.
For `COc1cccc(OC)c1OCCNCC1CO[C@@H](c2ccccc2)O1.O=C(O)C(=O)O` (some centres undefined), the Selectivity is 1 in assay [1], 0.7 in assay [2] and 1 in assay [3]. The negative logarithm of the Kb (pKb) in assay [4] came to 6.19; in assay [7] it was 6.18; in assay [6] it was 6.31.
Regarding `COc1cccc(OC)c1OCCNCC1CO[C@@H](C(c2ccccc2)c2ccccc2)O1.O=C(O)C(=O)O` (some centres undefined), the values for the Selectivity in assay [1], in assay [2] and in assay [3] were 21, 1 and 28, respectively. Also, the negative logarithm of the Kb (pKb) in assay [4] amounted to 5.44; in assay [7] it was 6.88; in assay [6] it was 6.77.
For `COc1cccc(OC)c1OCCNCC1CO[C@](C)(c2ccccc2)O1.O=C(O)C(=O)O` (some centres undefined), the Selectivity in assay [1] was 2; in [2] it was 12; in [3], 21. Further, the negative logarithm of the Kb (pKb) in [4] is 5.56; in assay [6] it was 5.8. Besides, in assay [5], the Kb is 129 nM.
On to `COc1cccc(OC)c1OCCNCC1CO[C@H](Cc2ccccc2)O1.O=C(O)C(=O)O` (some centres undefined), for which the Selectivity in [1] came out at 0.4; in [2], 0.6; in assay [3], 0.2. The negative logarithm of the Kb (pKb) in [4] turned out to be 5.77; in assay [7], 5.13; in assay [6], 5.36.
For the molecule `O=C(O)C(=O)O.c1ccc(OCCNCC2CO[C@@H](c3ccccc3)O2)cc1` (some centres undefined), the Selectivity in assay [1] was 0.4; in assay [2], 9; in assay [3], 4. The pKb in assay [4] was 6.4; in assay [7], 6.94; in [6] it was 6.01.
For `COc1cccc(OC)c1OCCNCC1CO[C@@H](c2cccc3ccccc23)O1.O=C(O)C(=O)O` (some centres undefined), the Selectivity in assay [1] came out at 0.2; in assay [2] it was 24; in assay [3], 5. Moreover, the negative logarithm of the Kb (pKb) in assay [4] stood at 6.38; in [7] it was 7.07; in assay [6], 5.69.
In the case of `COc1cccc(OC)c1OCCNCC1COc2ccccc2O1` (centres undefined), the Kb in [5] is 2.51 nM; in [9], 0.437 nM.
`O=C(O)C(=O)O.c1ccc(OCCNCC2COC3(CCCCC3)O2)cc1` (centres undefined): the Selectivity in assay [1] stood at 0.1; in [2] it was 19; in assay [3] it was 2. In addition, the pKb in assay [4] was determined as 6.2; in assay [7], 6.54; in assay [6], 5.27.
With `COc1cccc(OC)c1OCCNCC1CO[C@@H](Cc2ccccc2)O1.O=C(O)C(=O)O` (some centres undefined), the Selectivity in assay [1] was 23; in [2] it was 0.2; in assay [3], 5. In addition, the pKb in [4] was found to be 5.45; in [7], 6; in assay [6], 6.82.
On to `O=C(O)C(=O)O.c1ccc(OCCNCC2CO[C@H](c3ccccc3)O2)cc1` (some centres undefined), for which the Selectivity is 0.1 in assay [1], 45 in [2] and 6 in assay [3]. Also, the negative-log Kb (pKb) in assay [4] worked out at 6.3; in assay [7], 7.09; in assay [6], 5.44.
